From ChEMBL document CHEMBL4622840, “Microbial transformation of glycyrrhetinic acid derivatives by Bacillus subtilis ATCC 6633 and Bacillus megaterium CGMCC 1.1741” (Bioorg Med Chem, 2020) come the findings set out here.

One data set deals with RAW264.7. Nature of the data set: Antiinflammatory activity in mouse RAW264.7 cells assessed as inhibition of NO production preincubated for 1 hr followed by LPS stimulation measured after 24 hrs by Griess reagent based assay. The format is functional, cell-based. In short, it runs like this:
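RAW 264.7 macrophages kept at 37 °C under 5% CO2. Cells were exposed to compound for 1 h, then stimulated with LPS at 1.0 μg/mL. After 24 h, nitrite/NO in the medium was read with Griess reagent.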

The nature of data set [1]: Cytotoxicity against mouse RAW264.7 cells assessed as cell viability. On the set-up: concentration or dose not given beside the values. The settings on record: read-out: Activity. The format is cell-based.
[2] abbreviates: Mus musculus, RAW264.7, read-out: IC50.

What is called IC50 is the concentration at which inhibition is half-maximal. Turning to `CC1(C)CC[C@]2(C(=O)O)CC[C@]3(C)C(=CC(=O)[C@@H]4[C@@]5(C)CC[C@H](O)C(C)(C)[C@@H]5CC[C@]43C)[C@@H]2C1`, the IC50 entry in the data set on RAW264.7 (raw264.7) is given as “Not Active”. For the same compound, the viability in data set [1] came to 111%.

In the case of `CC1(C)[C@@H](O)CC[C@]2(C)[C@H]3C(=O)C=C4[C@@H]5C[C@@](C)(CO)CC[C@]5(C)CC[C@@]4(C)[C@]3(C)CC[C@@H]12`, in the data set on RAW264.7 (setting [2]), the IC50 amounted to 50.3 µM. Besides, the viability in data set [1] was determined as 56.6%.

`CC1(C)[C@@H](O)CC[C@]2(C)[C@H]3CC=C4[C@@H]5C[C@@](C)(CO)CC[C@]5(C)CC[C@@]4(C)[C@]3(C)CC[C@@H]12`: in the data set with RAW264.7 (setting [2]), the IC50 was 48.2 µM. In data set [1], the viability is 102%.

Regarding `CC1(C)C(=O)CC[C@]2(C)[C@H]3CC=C4[C@@H]5C[C@@](C)(CO)CC[C@]5(C)CC[C@@]4(C)[C@]3(C)CC[C@@H]12`, the IC50 with RAW264.7 (setting [2]) amounted to 38.3 µM. For the same compound, the viability in data set [1] came out at 110%.

Consider `CC1(C)CC[C@]2(C(=O)O[C@@H]3O[C@H](CO)[C@@H](O)[C@H](O)[C@H]3O)CC[C@]3(C)C(=CC(=O)[C@@H]4[C@@]5(C)CC[C@H](O)C(C)(C)[C@@H]5CC[C@]43C)[C@@H]2C1`, for which the half-maximal inhibitory concentration (IC50) in the data set on RAW264.7 (setting [2]) came out at 11.1 µM. Also, the viability in data set [1] was 82.7%.

Take `CC1(C)[C@@H](O)CC[C@]2(C)[C@H]3CC=C4[C@@H]5C[C@@](C)(CO)CC[C@]5(C)C[C@H](O)[C@@]4(CO)[C@]3(C)[C@@H](O)C[C@@H]12`: the IC50 with RAW264.7 (setting [2]) was 0.07 µM. Besides, the viability in data set [1] was found to be 107%.

With `CC1(C)[C@@H](O[C@@H]2O[C@H](CO)[C@@H](O)[C@H](O)[C@H]2O)CC[C@]2(C)[C@H]3C(=O)C=C4[C@@H]5C[C@@](C)(C=O)CC[C@]5(C)CC[C@@]4(C)[C@]3(C)CC[C@@H]12`, the IC50 result in the data set on RAW264.7 (raw264.7) is on record as “Not Active”. Besides, in data set [1], the viability turned out to be 7.33%.

Take `CC1(C)[C@@H](O[C@@H]2O[C@H](CO)[C@@H](O)[C@H](O)[C@H]2O)CC[C@]2(C)[C@H]3C(=O)C=C4[C@@H]5C[C@@](C)(C(=O)O[C@@H]6O[C@H](CO)[C@@H](O)[C@H](O)[C@H]6O)CC[C@]5(C)CC[C@@]4(C)[C@]3(C)CC[C@@H]12`: in the data set on RAW264.7 (raw264.7), the IC50 entry is “Not Active”. The viability in data set [1] came to 121%.

Take `CC1(C)[C@@H](O)CC[C@]2(C)[C@H]3[C@H](O)C=C4[C@@H]5C[C@@](C)(CO)CC[C@]5(C)C[C@H](O)[C@@]4(C)[C@]3(C)[C@@H](O)C[C@@H]12`: the IC50 result in the data set with RAW264.7 (raw264.7) was “Not Active”. The viability in data set [1] was found to be 112%.

Take `CC1(C)[C@@H](O)CC[C@]2(C)C3[C@H](O)C=C4[C@@H]5C[C@@](C)(CO)CC[C@]5(C)CC[C@@]4(C=O)[C@]3(C)[C@@H](O)C[C@@H]12` (stereo not given in full): in the data set with RAW264.7 (raw264.7), the IC50 entry is recorded as “Not Active”. Moreover, in data set [1], the viability turned out to be 130%.

Take `CC1(C)[C@@H](O)CC[C@]2(C)[C@H]3C(=O)C=C4[C@@H]5C[C@@](C)(C(=O)O[C@@H]6O[C@H](CO)[C@@H](O)[C@H](O)[C@H]6O)CC[C@]5(C)CC[C@@]4(C)[C@]3(C)CC[C@@H]12`: in the data set on RAW264.7 (raw264.7), the IC50 result is on record as “Not Active”. Further, the viability in data set [1] stood at 94.8%.

Turning to `CC1(C)[C@@H](O[C@@H]2O[C@H](CO)[C@@H](O)[C@H](O)[C@H]2O)CC[C@]2(C)[C@H]3C(=O)C=C4[C@@H]5C[C@@](C)(CO)CC[C@]5(C)CC[C@@]4(C)[C@]3(C)CC[C@@H]12`, the IC50 result in the data set with RAW264.7 (raw264.7) is “Not Active”. In data set [1], the viability amounted to 1.22%.

For `CC1(C)[C@@H](O)CC[C@]2(C)C3=CC=C4[C@@H]5C[C@@](C)(CO)CC[C@]5(C)C[C@H](O)[C@@]4(CO)[C@]3(C)[C@@H](O)C[C@@H]12`, in the data set on RAW264.7 (setting [2]), the IC50 was found to be 68.9 µM. In addition, the viability in data set [1] worked out at 130%.

`CC1(C)[C@@H](O)CC[C@]2(C)[C@H]3C(=O)C=C4[C@@H]5C[C@@](C)(C=O)CC[C@]5(C)CC[C@@]4(C)[C@]3(C)CC[C@@H]12`: in the data set with RAW264.7 (setting [2]), the half-inhibitory concentration (IC50) worked out at 47.2 µM. Besides, the viability in data set [1] turned out to be 89.6%.

For the compound `CC1(C)[C@@H](O)CC[C@]2(C)[C@H]3CC=C4[C@@H]5[C@H](O)[C@@](C)(CO)CC[C@]5(C)C[C@H](O)[C@@]4(C)[C@]3(C)[C@@H](O)C[C@@H]12`, the IC50 in the data set on RAW264.7 (setting [2]) stood at 0.64 µM. Besides, the viability in data set [1] is 125%.

Regarding `CC1(C)[C@@H](O)CC[C@]2(C)[C@H]3CC=C4[C@@H]5C[C@@](C)(C(=O)O)CC[C@]5(C)CC[C@@]4(CO)[C@]3(C)[C@@H](O)C[C@@H]12`, the IC50 entry with RAW264.7 (raw264.7) is on record as “Not Active”. For the same compound, in data set [1], the viability stood at 114%.

Turning to `CC1(C)[C@@H](O)CC[C@]2(C)[C@H]3CC=C4[C@@H]5C[C@@](C)(CO)CC[C@]5(C)C[C@H](O)[C@@]4(C)[C@]3(C)[C@@H](O)C[C@@H]12`, the half-inhibitory concentration (IC50) entry with RAW264.7 (raw264.7) is reported as “Not Active”. In addition, the viability in data set [1] was 120%.

Consider `CC1(C)[C@@H](O)CC[C@]2(C)[C@H]3CC=C4[C@@H]5C[C@@](C)(C(=O)O)CC[C@]5(C)CC[C@@]4(C)[C@]3(C)CC[C@@H]12`, for which, in the data set with RAW264.7 (setting [2]), the IC50 was 25.6 µM. In addition, the viability in data set [1] is 83.4%.

Consider `CC1(C)[C@@H](O)CC[C@]2(C)[C@H]3C(=O)C=C4[C@@H]5C[C@@](C)(C(=O)O)CC[C@]5(C)CC[C@@]4(C)[C@]3(C)CC[C@@H]12` [ENOXOLONE], for which the IC50 entry with RAW264.7 (raw264.7) is given as “Not Active”. In addition, in data set [1], the viability turned out to be 4.04%.

For `O=c1c(O)c(-c2ccc(O)c(O)c2)oc2cc(O)cc(O)c12` [QUERCETIN], the IC50 in the data set on RAW264.7 (setting [2]) worked out at 4.53 µM. For the same compound, the viability in data set [1] came to 106%.
